Experimental data taken from ChEMBL document CHEMBL4177771, “Endoplasmic Reticulum-Localized Two-Photon-Absorbing Boron Dipyrromethenes as Advanced Photosensitizers for Photodynamic Therapy” (J Med Chem, 2018).
Values belong to the compound of their own block, whether it stands above or below them. The source made the active and inactive calls. The calls are words filed in the database; no cut-off is given here.

What was measured:
[1] = Drug uptake in endoplasmic reticulum of human HeLa cells at 2 uM after 2 hrs by ER-tracker green-based confocal microscopic method; type: ADME, subcellular
Outline: (§1)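 Cells on glass-bottom dishes given 2 μM for 2 h or 4 μM for 4 h at 37 °C. After PBS washes, stained in HBSS with 0.2 μM ER-tracker or Mito-tracker green for 15 min at 37 °C. Confocal imaging: trackers excited at 488 nm, emission 500–570 nm; BODIPY excited at 633 nm, emission 650–760 nm.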

[2] = Drug uptake in endoplasmic reticulum of human HepG2 cells at 2 uM after 2 hrs by ER-tracker green-based confocal microscopic method; type: ADME, subcellular; conditions: hepg2, 2 h; outline: as §1
[3] = Drug uptake in mitochondria of human HeLa cells at 2 uM after 2 hrs by Mito-tracker green-based confocal microscopic method; type: ADME; outline: as §1
[4] = Drug uptake in mitochondria of human HepG2 cells at 2 uM after 2 hrs by Mito-tracker green-based confocal microscopic method; type: ADME; conditions: hepg2, 2 h; outline: as §1
[5] = Drug uptake in lysosome of human HeLa cells at 2 uM after 2 hrs by […]-based confocal microscopic method; type: ADME, subcellular
[6] = Drug uptake in lysosome of human HepG2 cells at 2 uM after 2 hrs by […]-based confocal microscopic method; type: ADME, subcellular; conditions: hepg2, 2 h
HepG2 [7] = assay: Ratio of compound activity for induction of reactive oxygen species generation in human HepG2 cells at 0.8 uM in presence of light to in absence of light; type: toxicity, cell-based; conditions: hepg2, 0.8 µM
Outline: (§2)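 HepG2 cells in 96-well plates incubated 2 h with 0.05–0.8 μM in RPMI 1640, washed, then loaded with H2DCFDA (10 μM in HBSS) for 30 min at 37 °C in dark. Washed, re-fed with HBSS, then irradiated (λ > 610 nm) or left dark. Fluorescence read at 485/535 nm. Mean with SEM of three independent experiments.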

[8] = Induction of singlet oxygen generation in PBS assessed as increase in decay of DPBF at 2 uM by spectroscopic method; type: functional
HeLa [9] = assay: Photocytotoxicity against human HeLa cells assessed as decrease in cell viability preincubated in dark for 2 hrs followed by illumination by halogen lamp for 20 mins by MTT assay; type: functional, cell-based
Outline: (§3)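 Cells seeded at 2 × 10^5 cells mL−1 in 96-well plates 24 h before; 2 h dark incubation with compound (0.0125–0.4 μM or 0.5–8 μM), PBS wash, re-feed. Then 300 W halogen lamp with red filter (λ > 610 nm), 40 mW cm−2, 20 min at r.t. (48 J cm−2). MTT read-out at 490 nm. IC50 = concentration killing 50% of cells. Three independent experiments, quadruplicate.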

HepG2 [10] = assay: Photocytotoxicity against human HepG2 cells assessed as decrease in cell viability preincubated in dark for 2 hrs followed by illumination by halogen lamp for 20 mins by MTT assay; type: functional, cell-based; outline: as §3
[11] = Dark toxicity against human HeLa cells assessed as decrease in cell viability at 0.0125 to 0.4 uM incubated for 2 hrs by MTT assay; type: cell-based
Outline: (§4)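 Cells seeded at 2 × 10^5 cells mL−1 in 96-well plates 24 h before; incubated with compound (0.4–0.0125 μM or 8–0.5 μM series) in dark 2 h, washed with PBS, re-fed, kept unirradiated. MTT (3 mg mL−1) added, 4 h at 37 °C, DMSO added, absorbance at 490 nm. Mean ± SEM of three independent experiments, each in quadruplicate. HepG2 cells were grown in RPMI 1640 and HeLa in DMEM.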

[12] = Dark toxicity against human HepG2 cells assessed as decrease in cell viability at 0.0125 to 0.4 uM incubated for 2 hrs by MTT assay; type: cell-based; conditions: hepg2, 2 h; outline: as §4
[13] = Drug uptake in human HeLa cells at 2 uM after 2 hrs by flow cytometric method; type: ADME, cell-based
Outline: (§5)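 Cells in 35 mm dishes incubated in RPMI 1640 at 37 °C, 5% CO2, with 2 μM for 2 h or 4 μM for 4 h. Rinsed, trypsinised, pelleted at 400g, resuspended in HBSS. Flow cytometry on 10^4 cells: excitation 640 nm, emission 720–840 nm. Triplicate; mean ± SD of three independent experiments.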

[14] = Drug uptake in human HepG2 cells at 2 uM after 2 hrs by flow cytometric method; type: ADME, cell-based; conditions: hepg2, 2 h; outline: as §5
[15] = Stability of the compound in PBS at 2 uM measured over 25 mins in presence of illumination by halogen lamp; type: physicochemical; conditions: buffer
HepG2 [16] = assay: Photocytotoxicity against human HepG2 cells assessed as decrease in cell viability at 0.19 uM preincubated in dark for 2 hrs followed by illumination by halogen lamp for 20 mins by MTT assay relative to control; type: functional
Outline: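 Light-dose study: HepG2 cells given 0.19 μM for 2 h, washed twice with PBS, re-fed, then illuminated with halogen lamp (λ > 610 nm, 40 mW cm−2) for 10, 15, 20 or 25 min. Viability by MTT (4 h, 37 °C), DMSO, absorbance at 490 nm.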

HeLa [17] = assay: Induction of apoptosis in human HeLa cells at 2 uM preincubated in dark for 2 hrs followed by two photon irradiation for 10 mins measured after 3 hrs by propidium iodide staining-based laser scanning microscopic method; type: functional, cell-based
Outline: (§6)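 HeLa cells given 2 μM for 2 h, rinsed and re-fed. Irradiated with 800 nm laser (400 mW) for 10 min at 37 °C, 5% CO2; dark controls kept unirradiated. After 3 h, stained with PI (50 μg in 1 mL PBS) for 10 min, rinsed. Imaged with PI excited at 488 nm (550–700 nm) and BODIPY at 633 nm (640–735 nm), plus bright field.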

HeLa [18] = assay: Induction of apoptosis in human HeLa cells assessed as cell shrinkage at 2 uM preincubated in dark for 2 hrs followed by two photon irradiation for 10 mins measured after 3 hrs by bright field microscopic method; type: functional, cell-based; outline: as §6
[19] = Drug uptake in human HeLa cells at 2 uM incubated for 2 hrs upon one-photon excitation by confocal microscopic method; type: ADME, cell-based
Outline: (§7)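 HeLa cells (about 1.2 × 10^5) grown overnight on glass-bottom dishes, then treated with 2 μM in medium containing 0.125% v/v DMF and 0.025% v/v Tween 80 for 2 h. Rinsed with PBS and imaged by laser scanning microscopy with 633 nm (one-photon) or 800 nm (two-photon) excitation.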

[20] = Drug uptake in human HeLa cells at 2 uM incubated for 2 hrs upon two-photon excitation by confocal microscopic method; type: ADME, cell-based; outline: as §7
HepG2 [21] = assay: Induction of reactive oxygen species generation in human HepG2 cells at 0.05 to 0.8 uM after 2 hrs in presence of light by H2DCFDA probe-based fluorescence assay; type: functional, cell-based; outline: as §2
HepG2 [22] = assay: Induction of reactive oxygen species generation in human HepG2 cells at 0.05 to 0.8 uM after 2 hrs in absence of light by H2DCFDA probe-based fluorescence assay; type: cell-based; conditions: hepg2, 2 h; outline: as §2
HepG2 [23] = assay: Increase in intracellular calcium levels in human HepG2 cells at 0.05 to 0.8 uM after 2 hrs in presence of light by fluo-3 AM dye-based fluorescence assay relative to control; type: functional
Outline: (§8)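 HepG2 cells in 96-well plates given 0.05–0.8 μM in RPMI 1640 for 2 h, with or without illumination (λ > 610 nm). Afterwards washed, loaded with Fluo-3 AM (2.5 μM in HBSS) for 1 h at 37 °C in dark. Washed, re-fed with HBSS, fluorescence read at 485/535 nm. Mean with SEM of three independent experiments.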

HepG2 [24] = assay: Increase in intracellular calcium levels in human HepG2 cells at 0.05 to 0.8 uM after 2 hrs in absence of light by fluo-3 AM dye-based fluorescence assay; type: ADME, cell-based; conditions: hepg2, 2 h; outline: as §8
HepG2 [25] = assay: Induction of endoplasmic reticulum stress in human HepG2 cells assessed as upregulation of GRP78 expression at 0.15 uM after 4 to 8 hrs in presence of light by Western blot method; type: functional, cell-based
Outline: (§9)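 HepG2 cells in 60 mm dishes treated with 150 nM in RPMI 1640, with or without illumination (λ > 610 nm). Lysed in RIPA buffer at 2, 4, 6 and 8 h after PDT. Equal protein run on 10% polyacrylamide gels and transferred to PVDF. Blocked in 5% nonfat milk, probed for GRP78, CHOP and actin, with HRP chemiluminescent detection. Control cells were illuminated without compound.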

HepG2 [26] = assay: Induction of endoplasmic reticulum stress in human HepG2 cells assessed as upregulation of CHOP expression at 0.15 uM after 4 to 8 hrs in presence of light by Western blot method; type: functional, cell-based; outline: as §9
HepG2 [27] = assay: Induction of endoplasmic reticulum stress in human HepG2 cells assessed as upregulation of GRP78 expression at 0.15 uM after 4 to 8 hrs in absence of light by Western blot method; type: cell-based; conditions: hepg2, 0.15 µM; outline: as §9
HepG2 [28] = assay: Induction of endoplasmic reticulum stress in human HepG2 cells assessed as upregulation of CHOP expression at 0.15 uM after 4 to 8 hrs in absence of light by Western blot method; type: cell-based; conditions: hepg2, 0.15 µM; outline: as §9
HeLa [29] = assay: Induction of apoptosis in human HeLa cells at 2 uM incubated in dark for 2 hrs measured after 3 hrs by propidium iodide staining-based laser scanning microscopic method; type: cell-based; outline: as §6
[30] = Induction of singlet oxygen generation in DMF assessed as increase in decay of DPBF at 1 uM by spectroscopic method

- Drug uptake [1]: Not Active
- Drug uptake [2]: Not Active
- Drug uptake [3]: Not Active
- Drug uptake [4]: Not Active
- Drug uptake [5]: Not Active
- Drug uptake [6]: Not Active
Compound: CCOC(=O)COc1ccc(C2=C3C(C)=C(Br)C(/C=C/c4ccc(OCCOCCOCCOC)cc4)=[N+]3[B-](F)(F)n3c(/C=C/c4ccc(OCCOCCOCCOC)cc4)c(Br)c(C)c32)cc1

- Drug uptake [13]: Active
- Drug uptake [14]: Active
- Stability [15]: Stable
- Drug uptake [1]: Active
- Drug uptake [2]: Active
- Drug uptake [3]: Not Active
- Drug uptake [4]: Not Active
- Drug uptake [5]: Not Active
- Drug uptake [6]: Not Active
- Drug uptake [19]: Active
- Drug uptake [20]: Active
Compound: COCCOCCOCCOc1ccc(/C=C/C2=[N+]3C(=C(c4ccc(OCC(=O)NCCc5ccc(S(=O)(=O)NC(=O)NC6CCCCC6)cc5)cc4)c4c(C)c(Br)c(/C=C/c5ccc(OCCOCCOCCOC)cc5)n4[B-]3(F)F)C(C)=C2Br)cc1
- Ratio (HepG2 [7]): 9
- Activity [8]: Active
- IC50 (HeLa [9]): 90 nM
- IC50 (HepG2 [10]): 160 nM
- Activity [11]: Non-Toxic
- Activity [12]: Non-Toxic
- Activity (HepG2 [16]): 50%
- Activity (HeLa [17]): Active
- Activity (HeLa [18]): Active
- Activity (HepG2 [21]): Dose-dependent effect
- Activity (HepG2 [22]): Non-Toxic
- fold change (FC) (HepG2 [23]): 3.5
- Activity (HepG2 [24]): Non-Toxic
- Activity (HepG2 [25]): Active
- Activity (HepG2 [26]): Active
- Activity (HepG2 [27]): Non-Toxic
- Activity (HepG2 [28]): Non-Toxic
- Activity (HeLa [29]): Non-Toxic
- Activity [30]: Active
